Reference: ChEMBL document CHEMBL1125645, “Specific bradycardic agents. 2. Heteroaromatic modifications in the side chain of specific bradycardic benzazepinones: chemistry, pharmacology, and structure-activity relationships” (1991)
Activity calls are given as the source filed them. The calls are words filed in the database; no cut-off is given here.

Assays:
Rattus norvegicus [1] = experiment: Bradycardic activity was evaluated in an anesthetized rat model as percent heart rate(beats/min) reduction 20 min after iv injection of 5 mg/kg; type: functional
In short: (§1)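 Male Chbb:THOM rats, 200-250 g, anesthetized with pentobarbital sodium 50 mg/kg ip, with the trachea cannulated and artificial respiration given. Heart rate was recorded continuously by an ECG-triggered beat-to-beat tachograph before and at 5 and 20 min after a single iv injection of 5 mg/kg. Values are % change from pre-dose, reported ± SEM.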

Rattus norvegicus [2] = experiment: Bradycardic activity was evaluated in an anesthetized rat model as percent heart rate(beats/min) reduction 5 min after iv injection of 5 mg/kg; type: functional; in short: as §1
Rattus norvegicus [3] = experiment: Hypotensive activity was evaluated in an anesthetized rat model as percent mean aortic blood pressure(mm hg) reduction 5 min after iv injection of 5 mg/kg; type: functional, Artery
In short: (§2)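 In pentobarbital-anesthetized (50 mg/kg ip), artificially ventilated male Chbb:THOM rats (200-250 g), mean aortic pressure was measured through a carotid artery cannula connected to an electromechanical transducer. Readings were taken before and 5 min after 5 mg/kg iv. Values are % change from baseline, ± SEM.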

[4] = (§3) delta HR Ratio measured as the ratio of delta HR(20 min)/delta HR (5 min); type: functional
In short: (§4)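 Duration-of-action index: the % heart-rate reduction at 20 min divided by that at 5 min after 5 mg/kg iv. Rats were male Chbb:THOM, pentobarbital-anesthetized and ventilated, with heart rate taken from an ECG-triggered tachograph.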

Rattus norvegicus [5] = species on record: Rattus norvegicus; experiment: (§5) Ratio of heart rate reduction to mean arterial blood pressure reduction; type: functional
In short: (§6)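 Selectivity parameter S: the % heart-rate reduction divided by the % mean arterial pressure reduction, both read 5 min after 5 mg/kg iv in anesthetized, ventilated male Chbb:THOM rats. Heart rate came from an ECG-triggered tachograph and pressure from a carotid cannula.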

Rattus norvegicus [6] = experiment: Hypotensive activity was evaluated in an anesthetized rat model as percent mean aortic blood pressure(mm hg) reduction 5 min after iv injection of 5 mg/kg of the compound; NA=Not active; type: functional, organism-based; set-up: dose 5 mg/kg; conditions: Artery; in short: as §2
Rattus norvegicus [7] = species on record: Rattus norvegicus; experiment: Delta HR ratio measured as the ratio of delta HR(20 min)/delta HR (5 min); type: functional; in short: as §4
Rattus norvegicus [8] = experiment: Bradycardic activity was evaluated in an anesthetized rat model as percent heart rate(beats/min) reduction 20 min after iv injection of 5 mg/kg of the compound; NA=Not active; type: functional, organism-based; set-up: dose 5 mg/kg; in short: as §1
Rattus norvegicus [9] = experiment: Bradycardic activity was evaluated in an anesthetized rat model as percent heart rate(beats/min) reduction 5 min after iv injection of 5 mg/kg of the compound; NA=Not active; type: functional, organism-based; set-up: dose 5 mg/kg; in short: as §1
Rattus norvegicus [10] = experiment: Bradycardic activity was evaluated in an anesthetized rat model as percent heart rate(beats/min) reduction 20 min after iv injection of 5 mg/kg of the compound; NA= Not active; type: functional, organism-based; set-up: dose 5 mg/kg; in short: as §1
[11] = as §5; type: tissue-based; in short: as §6
[12] = as §3; in short: as §4

Row | SMILES | Delta HR (Rattus norvegicus [1]) | Delta HR (Rattus norvegicus [2]) | Delta MAP (Rattus norvegicus [6]) | Ratio (Rattus norvegicus [7]) | Delta HR (Rattus norvegicus [8]) | Delta HR (Rattus norvegicus [9]) | further results
1 | COc1cc2c(cc1OC)CC(=O)N(CCCN(C)CCc1cn(C)cn1)CC2 | -11% | -10% |  |  |  |  | Delta MAP (Rattus norvegicus [3]): -10%; Ratio [4]: 1.1; Selectivity (Rattus norvegicus [5]): 1
2 | COc1ccc2c(CCN(C)CCCN3CCc4cc(OC)c(OC)cc4CC3=O)csc2c1 | -60% | -67% |  |  |  |  | Delta MAP (Rattus norvegicus [3]): -52%; Ratio [4]: 0.89; Selectivity (Rattus norvegicus [5]): 1.3
3 | COc1cc2c(cc1OC)CC(=O)N(CCCN(C)CCc1ccccn1)CC2 | -16% | -15% | inactive | 1.1 |  |  | 
4 | COc1cc2c(cc1OC)CC(=O)N(CCCN(C)CCn1ccnc1)CC2 |  |  | inactive |  | inactive | inactive | 
5 | COc1cc2c(cc1OC)CC(=O)N(CCCN(C)CCCCn1ccnc1)CC2 |  |  | inactive |  | inactive | inactive | 
6 | COc1cc2c(cc1OC)CC(=O)N(CCCN(C)Cc1ccccn1)CC2 |  |  | inactive |  | inactive | inactive | 
7 | COc1cc2c(cc1OC)CC(=O)N(CCCN(C)CCn1cnc3ccccc31)CC2 | -15% | -10% | inactive | 1.5 |  |  | 
8 | COc1cc2c(cc1OC)CC(=O)N(CCCN(C)CCc1cncc3cc(OC)c(OC)cc13)CC2 | -5% | -5% | inactive | 1 |  |  | 
9 | COc1cc2c(cc1OC)CC(=O)N(CCCN(C)CCc1ccncc1)CC2 | -21% | -10% | inactive | 2.1 |  |  | 
10 | COc1cc2c(cc1OC)CC(=O)N(CCCN(C)CCc1c[nH]cn1)CC2 |  |  |  |  |  | inactive | Delta HR (Rattus norvegicus [10]): inactive; Delta MAP (Rattus norvegicus [3]): -11%
11 | COc1cc2c(cc1OC)CC(=O)N(CCCN(C)CCc1c[nH]c3c(C)cccc13)CC2 | -44% | -50% |  |  |  |  | Delta MAP (Rattus norvegicus [3]): -26%; Selectivity [11]: 1.9; Ratio [12]: 0.88
12 | COc1cc2c(cc1OC)CC(=O)N(CCCN(C)Cc1c(C)noc1C)CC2 | -14% | -5% | inactive | 2.8 |  |  | 
13 | COc1cc2c(cc1OC)CC(=O)N(CCCN(C)Cc1cccnc1)CC2 |  |  | inactive |  | inactive | inactive | 
14 | COc1cc2c(cc1OC)CC(=O)N(CCCN(C)CCc1ccsc1)CC2 | -19% | -24% | inactive | 0.79 |  |  | 
15 | COc1cc2c(cc1OC)CC(=O)N(CCCN(C)CCc1scnc1C)CC2 |  |  | inactive |  | inactive | inactive | 
